Results from different studies.
Read-out: cell growth or viability

Cc1ncsc1-c1ccc([C@H](C)NC(=O)[C@@H]2C[C@@H](O)CN2C(=O)[C@@H](NC(=O)CCCCCCCS(=O)(=O)NC(=O)c2nc(N3CCc4cccc(C(=O)Nc5nc6ccccc6s5)c4C3)ccc2-c2cnn(CC34CC5CC(CC(C5)C3)C4)c2C)C(C)(C)C)cc1 — IC50 (MOLT-4; MTS; 48 h): 0.0037 µM
O=C(CSc1nc2ccccc2s1)N/N=C/c1ccc(OCC(=O)Nc2cccc(Br)c2)cc1 — IC50 (LN-229; MTS; 72 h): 65.5 µM
Cc1nc2c(n1CCCN1CCCCC1)C(=O)c1ccccc1C2=O — IC50 (MIA PaCa-2; MTT): 14.7 µM
Cc1ncsc1-c1ccc([C@H](CC(=O)NCCCNC(=O)c2nc(N3CCc4cccc(C(=O)Nc5nc6ccccc6s5)c4C3)ccc2-c2cnn(CC34CC5CC(CC(C5)C3)C4)c2C)NC(=O)[C@@H]2C[C@@H](O)CN2C(=O)[C@@H](NC(=O)C2(C#N)CC2)C(C)(C)C)cc1 — IC50 (MOLT-4; MTS; 48 h): 0.111 µM
O=C(NO)c1ccc(Cn2cnc3c(Nc4ccc(F)c(Cl)c4)ncnc32)cc1 — IC50 (Jurkat; MTT; 72 h): 1.2 µM
O=c1cc(OCc2cc(-c3ccc(C(F)(F)F)cc3)no2)c2ccccc2o1 — IC50 (LN-229; MTS; 72 h): > 100 µM
Cc1ncsc1-c1ccc([C@H](CC(=O)NCCCCNC(=O)c2nc(N3CCc4cccc(C(=O)Nc5nc6ccccc6s5)c4C3)ccc2-c2cnn(CC34CC5CC(CC(C5)C3)C4)c2C)NC(=O)[C@@H]2C[C@@H](O)CN2C(=O)[C@@H](NC(=O)C2(C#N)CC2)C(C)(C)C)cc1 — IC50 (MOLT-4; MTS; 48 h): 0.0313 µM
O=C(CSc1nc2ccccc2s1)N/N=C/c1ccc(OCC(=O)Nc2cccc([N+](=O)[O-])c2)cc1 — IC50 (MOLT-4; MTS; 72 h): 15.3 µM
COC[C@H](NC(=O)c1ccn(S(C)(=O)=O)c1)C(=O)Nc1nc(-c2cccc(N3C[C@@H](C)O[C@@H](C)C3)n2)cs1 — IC50 (LNCaP; ATP luminescence; 7 days): 0.008 µM
COc1cc2[nH]cc(C(=O)C(C#N)=Cc3cn(Cc4ccc(Cl)cc4)c4ccccc34)c2cc1OC — IC50 (MIA PaCa-2; MTT; 48 h): > 40 µM
Cc1ncsc1-c1ccc([C@H](C)NC(=O)[C@@H]2C[C@@H](O)CN2C(=O)[C@@H](NC(=O)CCCCCCCS(=O)(=O)NC(=O)c2nc(N3CCc4cccc(C(=O)Nc5nc6ccccc6s5)c4C3)ccc2-c2cc(C#N)n(CC34CC5CC(CC(C5)C3)C4)c2C)C(C)(C)C)cc1 — IC50 (MOLT-4; MTS; 48 h): 0.0202 µM
O=C(NO)c1ccc(Cn2cnc3c(Nc4ccc(Br)cc4F)ncnc32)cc1 — IC50 (MOLT-4; MTT; 72 h): 0.53 µM
FC(F)(F)c1ccc(-c2cc(COc3cc(C(F)(F)F)nc4ccccc34)on2)cc1 — IC50 (LN-229; MTS; 72 h): > 100 µM
CCNC(=O)c1nc(N2CCc3cccc(C(=O)Nc4nc5ccccc5s4)c3C2)ccc1-c1cnn(CC23CC4CC(CC(C4)C2)C3)c1C — IC50 (MOLT-4; MTS; 48 h): 0.481 µM
COC(=O)c1cc(C(C)=NNc2nc(-c3cccc4cc[nH]c34)cs2)ccc1O — IC50 (T47D; MTT; 96 h): 20.8 µM
NS(=O)(=O)c1ccc(-n2nc(C(=O)NN=Cc3cccnc3)cc2-c2ccccc2)cc1 — IC50 (PaCa-2; fluorescence; 48 h): 27.8 µM
Cc1ncsc1-c1ccc([C@H](C)NC(=O)[C@@H]2C[C@@H](O)CN2C(=O)[C@@H](NC(=O)CCCS(=O)(=O)NC(=O)c2nc(N3CCc4cccc(C(=O)Nc5nc6ccccc6s5)c4C3)ccc2-c2cnn(CC34CC5CC(CC(C5)C3)C4)c2C)C(C)(C)C)cc1 — IC50 (MOLT-4; MTS; 48 h): 0.0083 µM
Nc1cccc2c1C(=O)N(C1CCC(=O)NC1=O)C2=O (stereo not shown) — IC50 (SU-DHL-2; CCK-8; 7 days): 1.5 µM
Cc1c(-c2ccc(N3CCc4cccc(C(=O)Nc5nc6ccccc6s5)c4C3)nc2C(=O)O)cnn1CC12CC3CC(C1)CC(C(=O)NCCOCCNc1cccc4c1C(=O)N(C1CCC(=O)NC1=O)C4=O)(C3)C2 (stereo not shown) — IC50 (MOLT-4; MTS; 48 h): 0.0516 µM
COc1ccc(C=C(C#N)C(=O)c2c[nH]c3ccccc23)cc1OC — IC50 (MIA PaCa-2; MTT; 48 h): 37 µM
Cc1ncsc1-c1ccc([C@H](C)NC(=O)[C@@H]2C[C@@H](O)CN2C(=O)[C@@H](NC(=O)CCCCCCCCS(=O)(=O)NC(=O)c2nc(N3CCc4cccc(C(=O)Nc5nc6ccccc6s5)c4C3)ccc2-c2cnn(CC34CC5CC(CC(C5)C3)C4)c2C)C(C)(C)C)cc1 — IC50 (MOLT-4; MTS; 48 h): 0.0094 µM
COc1ccc(C=C(C#N)C(=O)c2c[nH]c3ccccc23)cc1 — IC50 (MIA PaCa-2; MTT; 48 h): 15.4 µM
CC(=NNC(=O)c1cc(-c2ccccc2)n(-c2ccc(S(N)(=O)=O)cc2)n1)c1ccc(Br)cc1 — IC50 (PaCa-2; fluorescence; 48 h): 31.5 µM
Nc1ccccc1NC(=O)c1ccc(Cn2cnc3c(Nc4ccc(Cl)cc4)ncnc32)cc1 — IC50 (Jurkat; MTT; 72 h): 13.5 µM
FC(F)(F)c1cc(OCc2cc(-c3ccccc3)no2)c2ccccc2n1 — IC50 (LN-229; MTS; 72 h): 32.1 µM
NS(=O)(=O)c1ccc(-n2nc(C(=O)NN=Cc3ccc(O)cc3)cc2-c2ccccc2)cc1 — IC50 (PaCa-2; fluorescence; 48 h): 8.53 µM
O=c1cc(OCc2cc(-c3ccccn3)no2)c2ccccc2o1 — IC50 (LN-229; MTS; 72 h): > 100 µM
COc1cccc2c1C(=O)c1c(O)c3c(c(O)c1C2=O)C[C@@](O)(C(=O)CO)C[C@@H]3O[C@H]1C[C@H](N)[C@H](O)[C@H](C)O1 — IC50 (Jurkat; 96 h): 0.0339 µM
